Activity calls are given as the source filed them.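 The calls were made as follows, unless noted: active = viability loss from added drug above about 55%, and viability with drug at most 40%, in both replicates (limit read from the data, passing the limit was not always enough); inconclusive = both conditions met in only one replicate; inactive = neither replicate meets both conditions.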
Experiments:
[1] = SK-BR-3 cell growth inhibitors, pilot screen, 24 h, human (AID 572;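 active = viability at or below 10% of carrier control in both of two separate runs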;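 also: compound exposure lasted between 18 and 24 h rather than exactly 24 h; 100% = carrier-treated control wells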); settings: SK-BR-3 viability, CellTiter-Glo luminescence, at 10 µM, stronger effect = lower value
[2] = HUVEC growth inhibition – cell-based, human, primary screen (AID 575;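 active = viability at or below 30% in both replicate assays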;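 also: 100% = median of untreated cell wells with 0.1% DMSO on each plate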); settings: HUVEC proliferation, CellTiter-Glo luminescence, 72 h; at 10 µM; stronger effect = lower value
Summary of the method: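 System: primary human umbilical vein endothelial cells; Quantity: 1250 endothelial cells in each well; Buffer or medium: supplemented EBM, 2% fetal bovine serum; Doses: one dose, 10 µM final, 0.1% DMSO; Incubation: 72 h compound incubation; Technique: ATP-based CellTiter-Glo luminescent read; Evaluation: percent of median DMSO-control luminescence; Controls: vehicle and MePR control wells.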

[3] = growth inhibitors of H69AR lung tumor, primary screen, human, duplicate replicates (AID 580;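 active = viability at or under a set limit in both replicates, limit being median viability minus 3 SD, cut at about 48% in these data, passing the limit was not always enough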;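 also: 100% = mean luminescence of untreated wells and 0% = no signal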); settings: H69AR lung tumor cells viability, ATP luminescence, 72 h; at 10 µM; stronger effect = lower value
[4] = reversal of MRP1-mediated doxorubicin resistance, pilot screen, H69AR cells, doxorubicin co-treatment (AID 601); settings: CellTiter-Glo, 72 h, at 10 µM; for differential viability (reversal): stronger effect = higher value
[5] = 384-well plate pilot, post-Golgi transport modulator project, inhibition of yeast transport mutant growth (AID 636; in the data active = inhibition above about 31%); settings: absorbance 615 nm, about 18 h, stronger effect = higher value
[6] = growth suppression of yeast trafficking mutant, preliminary HTS, modulators of trafficking downstream of Golgi apparatus project, 1536-format plate, OD 615 nm (AID 637; in the data active = inhibition above about 30%); settings: yeast transport mutant growth, absorbance 615 nm, 18 h; stronger effect = higher value
[7] = H69AR cells + 2 uM doxorubicin, measured here: viability with 2 uM doxorubicin, stronger effect = lower value
[8] = H69AR cells, compound alone cytotoxicity

| SMILES | viability [1] | viability [2] | viability [3] | differential viability (reversal) ([4]; H69AR cells + 2 uM doxorubicin) | viability [4, 7] [%] | viability [4, 8] [%] | inhibition [5] | inhibition [6] |
| --- | --- | --- | --- | --- | --- | --- | --- | --- |
| CCCC1c2ccc(C)n2CCN1C(=O)Nc1ccccc1Cl (configuration not stated) | 92% (inactive) | 92.2% (inactive) | 93.5% (inactive) | 6.95% (inactive) | 86.6 | 93.5 | 2.73% (inactive) | 8.2% (inactive) |
| Cc1ccc2nc(C3CCN(CC(=O)N4CCCCCC4)CC3)[nH]c2c1 | 84% (inactive) | 108% (inactive) | 96.3% (inactive) | -10.6% (inactive) | 107 | 96.3 | -1.1% (inactive) | 0.73% (inactive) |
| N#Cc1c(N)n(CCOC(=O)c2cccc(Br)c2)c2nc3ccccc3nc12 | 111% (inactive) | 75.6% (inactive) | 96.4% (inactive) | 3.64% (inactive) | 92.8 | 96.4 | -10.1% (inactive) | 3.55% (inactive) |
| Cc1cc(C(=O)CSc2nnc(-c3ccccc3)n2C)c(C)n1C | 83% (inactive) | 107% (inactive) | 95.5% (inactive) | -3% (inactive) | 98.5 | 95.5 | 1.78% (inactive) | 0.73% (inactive) |
| COC(=O)c1ccc(-c2ccco2)n1Cc1nc(-c2ccc(OC)c(OC)c2)oc1C | 125% (inactive) | 25.9% (active) | 48.8% (active) | -8.4% (inactive) | 57.2 | 48.8 | -4.32% (inactive) | 4.73% (inactive) |
| O=C1c2ccccc2C(=O)N1CCN1CCCCC1 | 98% (inactive) | 129% (inactive) | 103% (inactive) | 4.01% (inactive) | 99.4 | 103 | 3.38% (inactive) | -1.64% (inactive) |
| Cc1ccc(-c2nnc3c4ccccc4c(C)nn23)cc1S(=O)(=O)N1CCN(C)CC1 | 85% (inactive) | 78.6% (inactive) | 74% (inactive) | -16.7% (inactive) | 90.7 | 74 | -5.2% (inactive) | 1.15% (inactive) |
| C[N+](C)(C)CCCCCCCCCC[N+](C)(C)C | 106% (inactive) | 100% (inactive) | 104% (inactive) | 13.9% (inactive) | 90 | 104 | 1.69% (inactive) | -1.5% (inactive) |
| CCc1c(C(=O)Nc2ncn(Cc3cccc(C)c3)n2)csc1C | 105% (inactive) | 112% (inactive) | 85.6% (inactive) | 4.33% (inactive) | 81.3 | 85.6 | -2.84% (inactive) | -1.64% (inactive) |
| O=C(CN1CCCN(S(=O)(=O)c2ccc(Br)cc2)CC1)Nc1ccc2c(c1)OCO2 | 91% (inactive) | 75% (inactive) | 6.58% (active) | -10.3% (inactive) | 16.9 | 6.58 | -0.52% (inactive) | 3.77% (inactive) |
| O=C1c2ccccc2-c2ccc(C(=O)N3CCOCC3)cc21 | 87% (inactive) | 105% (inactive) | 89.7% (inactive) | -2.82% (inactive) | 92.5 | 89.7 | -2.7% (inactive) | 29.4% (inactive) |
| Cc1ccn2cc(CCNC(=O)CC(C)(C)C)nc2c1 | 89% (inactive) | 113% (inactive) | 97.9% (inactive) | 9.27% (inactive) | 88.6 | 97.9 | -4.19% (inactive) | -2.36% (inactive) |
| CCOC(=O)CSc1nnc2n1C(C)(C)Cc1ccccc1-2 | 110% (inactive) | 111% (inactive) | 101% (inactive) | -5.61% (inactive) | 106 | 101 | 4.32% (inactive) | -0.91% (inactive) |
| CCOC(=O)N1CCC(NC(=O)Cn2cc3c(n2)CCC(C)C3)CC1 (configuration not stated) | 128% (inactive) | 93% (inactive) | 98.7% (inactive) | 3% (inactive) | 95.7 | 98.7 | -1.64% (inactive) | 18.7% (inactive) |
| NC(N)=NC(N)=NCCc1ccccc1 | 103% (inactive) | 104% (inactive) | 99.4% (inactive) | -0.22% (inactive) | 99.6 | 99.4 | 0.65% (inactive) | -0.67% (inactive) |
| CC(CN1c2ccccc2Sc2ccccc21)N(C)C (configuration not stated) | 88% (inactive) | 62.9% (inactive) | 92.2% (inactive) | 4.55% (inactive) | 87.7 | 92.2 | -2.73% (inactive) | -1.67% (inactive) |
| Cc1ccc(F)cc1NC(=O)C1CCCN(c2ncccn2)C1 (configuration not stated) | 100% (inactive) | 104% (inactive) | 88.7% (inactive) | -1.88% (inactive) | 90.6 | 88.7 | -6.8% (inactive) | -2.91% (inactive) |
| CCC1CCCCN1C(=O)CSc1nnc(-c2ccco2)o1 (configuration not stated) | 126% (inactive) | 94.4% (inactive) | 85.7% (inactive) | 3.32% (inactive) | 82.3 | 85.7 | -1.78% (inactive) | -6.45% (inactive) |
| COc1ccc(S(=O)(=O)NCCSCc2ccco2)cc1Cl | 48% (inactive) | 102% (inactive) | 92.4% (inactive) | 1.13% (inactive) | 91.3 | 92.4 | -6.3% (inactive) | 4% (inactive) |
| CCOC(=O)c1c2n(c3ccc(O)cc13)CCCCC2 | 111% (inactive) | 89.7% (inactive) | 82.4% (inactive) | 1.8% (inactive) | 80.6 | 82.4 | -7.47% (inactive) | 0% (inactive) |
| CCOC(=O)c1ccc(NC(=O)CCc2nc(-c3ccc(C)cc3)no2)cc1 | 85% (inactive) | 38% (inactive) | 94.3% (inactive) | 5.47% (inactive) | 88.8 | 94.3 | -3.29% (inactive) | 3.93% (inactive) |
| COc1cc(C(=O)OC(C)CN2CCCC2)cc(OC)c1OC (configuration not stated) | 99% (inactive) | 98.1% (inactive) | 108% (inactive) | 11.5% (inactive) | 97 | 108 | -3.65% (inactive) | 0.55% (inactive) |
| NS(=O)(=O)c1ccc(CCNC(=O)c2cccnc2)cc1 | 126% (inactive) | 92.3% (inactive) | 97.2% (inactive) | 3.81% (inactive) | 93.4 | 97.2 | -4.46% (inactive) | -0.91% (inactive) |
| C[C@]12CC[C@@H]3c4ccc(O)cc4C(=O)C[C@H]3[C@@H]1CC[C@@H]2O | 103% (inactive) | 89.2% (inactive) | 80.6% (inactive) | 2.45% (inactive) | 78.2 | 80.6 | -0.39% (inactive) | 2.67% (inactive) |

From PubChem BioAssay
